Laboratory results as given in ChEMBL document CHEMBL1124174, “Substituted benzamides. 1. Potential nondopaminergic antagonists of chemotherapy-induced nausea and emesis” (J Med Chem, 1988).

Tests used:
[1] = molecular target: D(2) dopamine receptor (Canis lupus familiaris) (UniProt Q9GJU1); assay: In vivo antagonism activity against dopamine D2 receptor was measured as emesis in dog when administered subcutaneously; assay type: functional, organism-based
D(2) dopamine receptor = D(2) dopamine receptor (Rattus norvegicus, UniProt P61169); assay: In vitro antagonistic activity against Dopamine receptor D2 was evaluated for the inhibition of [3H]spiperone binding
Chain of D(2) dopamine receptor (P61169 whole entry): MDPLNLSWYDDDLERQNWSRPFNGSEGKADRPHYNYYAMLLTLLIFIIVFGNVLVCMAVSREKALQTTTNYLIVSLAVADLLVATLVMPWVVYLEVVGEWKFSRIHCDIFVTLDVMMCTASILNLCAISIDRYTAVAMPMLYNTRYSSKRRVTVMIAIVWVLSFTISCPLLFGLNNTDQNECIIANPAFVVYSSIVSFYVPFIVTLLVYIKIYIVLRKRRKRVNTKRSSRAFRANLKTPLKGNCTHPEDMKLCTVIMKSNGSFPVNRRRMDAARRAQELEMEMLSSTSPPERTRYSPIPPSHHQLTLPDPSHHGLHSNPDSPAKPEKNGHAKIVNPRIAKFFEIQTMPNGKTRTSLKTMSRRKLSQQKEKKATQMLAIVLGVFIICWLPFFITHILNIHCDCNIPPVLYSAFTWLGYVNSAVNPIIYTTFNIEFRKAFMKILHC
Method in brief: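 Rat striatal membranes were prepared by differential centrifugation in 50 mM Tris pH 7.4 at 4 °C. Membrane protein (10 mg) was incubated 15 min at 37 °C with 0.1 nM [3H]spiperone and varying competitor concentrations. Buffer: 50 mM Tris HCl pH 7.5, 0.1% ascorbic acid, pargyline, 120 mM NaCl, 5 mM KCl, 2 mM CaCl2, 1 mM MgCl2. (+)-Butaclamol defined nonspecific binding. Bound ligand was collected by filtration and scintillation counted. IC50 by log-logit regression.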

Mustela putorius furo [2] = assay: in vivo antagonism of cisplatin-induced emesis in ferret measured as emetic episodes, twice the dose of 3 mg/kg and in 3 ferrets; assay type: functional
Method in brief: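 Nonfasted castrated male Fitch ferrets (1–1.5 kg) carried jugular vein catheters implanted at least 48 h earlier under general anesthesia. Test compound or saline was given iv twice, 5 min before and 90 min after cisplatin (12 mg/kg iv; 12 mg/mL in warm saline). Emesis was watched for 4 h, with events within 1 min counted as one episode. % protection is relative to a pooled historical-plus-concurrent control, with t test versus saline.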

Mustela putorius furo [3] = assay: In vivo antagonism of cisplatin-induced emesis in ferret measured as emetic episodes, twice the dose of mg/kg and in 3 ferrets; assay type: functional
Method in brief: (§1)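 Nonfasted castrated male Fitch ferrets (1–1.5 kg) had jugular catheters implanted ≥48 h earlier under anesthesia. Compounds or saline were given iv twice, 5 min before and 90 min after cisplatin (12 mg/kg iv; 12 mg/mL in warm 0.9% saline). Emesis was observed up to 4 h; events within 1 min counted as one episode. Results were given as mean emetic episodes and % protection versus a pooled historical/concurrent control. t test versus saline.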

Mustela putorius furo [4] = assay: In vivo antagonism of cisplatin-induced emesis in ferret measured as percentage protection for twice the dose of 1 mg/kg and in 3 ferrets; assay type: functional; method in brief: as §1
Mustela putorius furo [5] = assay: In vivo antagonism of cisplatin-induced emesis in ferret measured as percentage protection for twice the dose of 3 mg/kg and in 3 ferrets; assay type: functional; method in brief: as §1
[6] = molecular target: D(2) dopamine receptor (Rattus norvegicus) (UniProt P61169); assay: In vivo antagonism activity against D2 receptor was measured as stereotypy in rat when administered subcutaneously; assay type: functional, organism-based
Chain of D(2) dopamine receptor (Rattus norvegicus) (P61169 whole entry): as above
Method in brief: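 Male Long Evans rats (275 g) were dosed sc in dilute aqueous HCl (pH 4.5-5.5) 30 min before apomorphine (1 mg/kg sc).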

[7] = molecular target: D(2) dopamine receptor (Rattus norvegicus) (UniProt P61169); assay: In vivo antagonistic activity against dopamine D2 receptor was measured as catalepsy in rat when administered subcutaneously; assay type: functional, organism-based
Method in brief: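 Male Long Evans rats (275 g) received graded sc doses in dilute aqueous HCl (pH 4.5-5.5). They were observed 180 min for catalepsy, scored when the animal stayed stationary ≥15 s on a four-cork template.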

Canis familiaris [8] = assay: In vivo antagonism of cisplatin-induced emesis in dog measured as emetic episodes, twice the dose of 3 mg/kg in 2 dogs; assay type: functional, Canis lupus familiaris
Method in brief: (§2)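 Nonfasted mature male or female beagles were dosed sc twice, 30 min before and 120 min after cisplatin (3 mg/kg iv; 3 mg/mL in warm 0.9% saline, used immediately). Emesis was observed up to 5 h; events within 2 min counted as one episode. Results were given as mean emetic episodes and % protection versus a dynamic control (historical and concurrent saline means pooled). t test versus saline.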

Canis familiaris [9] = assay: In vivo antagonism of cisplatin-induced emesis in dog measured as emetic episodes, twice the dose of 6 mg/kg in 2 dogs; assay type: functional, Canis lupus familiaris; method in brief: as §2
Canis familiaris [10] = assay: In vivo antagonism of cisplatin-induced emesis in dog measured as percentage protection for twice the dose of 3 mg/kg in 2 dogs; assay type: functional, Canis lupus familiaris; method in brief: as §2
Canis familiaris [11] = assay: In vivo antagonism of cisplatin-induced emesis in dog measured as percentage protection for twice the dose of 6 mg/kg in 2 dogs; assay type: functional, Canis lupus familiaris; method in brief: as §2
Mustela putorius furo [12] = assay: In vivo antagonism of cisplatin-induced emesis in ferret measured as emetic episodes, twice the dose of 3 mg/kg and in 3 ferrets; assay type: functional; method in brief: as §1
Mustela putorius furo [13] = assay: In vivo antagonism of cisplatin-induced emesis in ferret measured as emetic episodes, twice the dose of 1 mg/kg and in 3 ferrets; assay type: functional; method in brief: as §1
Mustela putorius furo [14] = assay: In vivo antagonism of cisplatin-induced emesis in ferret measured as percentage protection for twice the dose of 31 mg/kg and in 3 ferrets; assay type: functional; conditions: dose 1 mg/kg; in the assay text read “1 mg/kg” for “31 mg/kg”; method in brief: as §1
Canis familiaris [15] = assay: In viov antagonism of cisplatin-induced emesis in dog measured as percentage protection for twice the dose of 1 mg/kg in 2 dogs; assay type: functional, Canis lupus familiaris; method in brief: as §2
Canis familiaris [16] = assay: In vivo antagonism of cisplatin-induced emesis in dog measured as percentage protection for twice the dose of 0.1 mg/kg in 2 dogs; assay type: functional, Canis lupus familiaris; method in brief: as §2
Canis familiaris [17] = assay: In vivo antagonism of cisplatin-induced emesis in dog measured as percentage protection for twice the dose of 0.3 mg/kg in 2 dogs; assay type: functional, Canis lupus familiaris; conditions: 0.3 mg/kg; method in brief: as §2
Canis familiaris [18] = assay: In vivo antagonism of cisplatin-induced emesis in dog measured as emetic episodes, twice the dose of 0.1 mg/kg in 2 dogs; assay type: functional, Canis lupus familiaris; method in brief: as §2
Canis familiaris [19] = assay: In vivo antagonism of cisplatin-induced emesis in dog measured as emetic episodes, twice the dose of 0.3 mg/kg in 2 dogs; assay type: functional, Canis lupus familiaris; conditions: 0.3 mg/kg; method in brief: as §2
Canis familiaris [20] = assay: In vivo antagonism of cisplatin-induced emesis in dog measured as emetic episodes, twice the dose of 1 mg/kg in 2 dogs; assay type: functional, Canis lupus familiaris; method in brief: as §2
Mustela putorius furo [21] = assay: In vivo antagonism of cisplatin-induced emesis in ferret measured as percentage protection for twice the dose of 0.3 mg/kg and in 3 ferrets; assay type: functional; conditions: 0.3 mg/kg; method in brief: as §1
Mustela putorius furo [22] = assay: In vivo antagonism of cisplatin-induced emesis in ferret measured as emetic episodes, twice the dose of 0.3 mg/kg and in 3 ferrets; assay type: functional; conditions: 0.3 mg/kg; method in brief: as §1

Chain of D(2) dopamine receptor (Canis lupus familiaris) (Q9GJU1 whole entry): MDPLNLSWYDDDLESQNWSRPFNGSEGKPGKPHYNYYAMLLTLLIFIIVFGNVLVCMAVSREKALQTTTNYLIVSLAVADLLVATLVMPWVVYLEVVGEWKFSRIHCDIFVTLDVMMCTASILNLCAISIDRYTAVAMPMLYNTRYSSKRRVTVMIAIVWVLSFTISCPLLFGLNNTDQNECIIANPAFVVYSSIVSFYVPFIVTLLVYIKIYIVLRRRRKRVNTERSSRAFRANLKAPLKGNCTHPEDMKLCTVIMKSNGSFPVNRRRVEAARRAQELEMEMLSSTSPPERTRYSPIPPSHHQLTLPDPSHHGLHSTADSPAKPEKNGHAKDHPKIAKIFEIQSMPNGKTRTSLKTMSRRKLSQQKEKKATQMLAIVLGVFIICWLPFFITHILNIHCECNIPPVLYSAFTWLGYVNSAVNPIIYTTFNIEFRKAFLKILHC

**Q.** Which results are given for `CCN(CC)CCNC(=O)c1cc(Cl)c(N)cc1OCC(C)OC` (stereo not drawn)?
**A.** ED50 [1]: > 3 mg/kg; IC50 (D(2) dopamine receptor): > 1 µM; Emetic episodes (Mustela putorius furo [2]): 1; Emetic episodes (Mustela putorius furo [3]): 3; Protection (Mustela putorius furo [4]): 57%; Protection (Mustela putorius furo [5]): 86%; ED50 [6]: > 40 mg/kg; ED50 [7]: > 40 mg/kg

**Q.** For `C#CCOc1cc(N)c(Cl)cc1C(=O)NCCN(CC)CC`, which ED50 [1] is on record?
**A.** The ED50 was over 1 mg/kg.

**Q.** And the Emetic episodes (Canis familiaris [8])?
**A.** Its Emetic episodes is 3.5.

**Q.** What about the IC50 (D(2) dopamine receptor) of the same compound?
**A.** Its IC50 is over 1 µM.

**Q.** What about the Emetic episodes (Canis familiaris [9]) of the same compound?
**A.** Its Emetic episodes is 2.

**Q.** What about the Protection (Canis familiaris [10]) of the same compound?
**A.** The Protection was 72%.

**Q.** What about the Protection (Canis familiaris [11]) of the same compound?
**A.** The Protection was 73%.

**Q.** And the Emetic episodes (Mustela putorius furo [12])?
**A.** Its Emetic episodes is 3.3.

**Q.** What about the Emetic episodes (Mustela putorius furo [13]) of the same compound?
**A.** The Emetic episodes was 4.3.

**Q.** And the Protection (Mustela putorius furo [5])?
**A.** Its Protection is 50%.

**Q.** What about the Protection (Mustela putorius furo [14]) of the same compound?
**A.** Its Protection is 40%.

**Q.** And the ED50 [6]?
**A.** The ED50 was over 40 mg/kg.

**Q.** And the ED50 [7]?
**A.** The ED50 was over 40 mg/kg.

**Q.** With `CCN(CC)CCNC(=O)c1cc(Cl)c(N)cc1OC(C)C(C)O` (stereo in doubt; 8g) as the compound, how does the Protection (Canis familiaris [15]) read?
**A.** Its Protection is 100%.

**Q.** What about the Protection (Canis familiaris [16]) of the same compound?
**A.** The Protection was 62%.

**Q.** And the Protection (Canis familiaris [17])?
**A.** The Protection was 100%.

**Q.** And the IC50 (D(2) dopamine receptor)?
**A.** The IC50 was over 1 µM.

**Q.** What about the Emetic episodes (Canis familiaris [18]) of the same compound?
**A.** Its Emetic episodes is 4.

**Q.** What about the Emetic episodes (Canis familiaris [19]) of the same compound?
**A.** The Emetic episodes was 0.

**Q.** And the Emetic episodes (Canis familiaris [20])?
**A.** The Emetic episodes was 0.

**Q.** What about the Protection (Mustela putorius furo [21]) of the same compound?
**A.** The Protection was 49%.

**Q.** And the Emetic episodes (Mustela putorius furo [12]; 3 mg/kg)?
**A.** Its Emetic episodes is 1.

**Q.** What about the Emetic episodes (Mustela putorius furo [22]) of the same compound?
**A.** The Emetic episodes was 0.7.

**Q.** And the Emetic episodes (Mustela putorius furo [13]; 1 mg/kg)?
**A.** The Emetic episodes was 1.3.

**Q.** And the Protection (Mustela putorius furo [4]; 1 mg/kg)?
**A.** Its Protection is 82%.

**Q.** And the Protection (Mustela putorius furo [5]; 3 mg/kg)?
**A.** The Protection was 86%.
